Source: ChEMBL document CHEMBL3120133, “Discovery of a potent boronic acid derived inhibitor of the HCV RNA-dependent RNA polymerase” (J Med Chem, 2014)

test system: not listed separately; assay: Inhibition of C-terminal 6xHis-tagged Hepatitis C virus genotype 1b BK NS5B Cdelta21 RNA dependent RNA polymerase L47Q/F101Y/[…] mutant after 30 mins in presence of [alpha-33P]; parameters: species or system Hepatitis C virus (isolate BK); settings: not given

Structure (SMILES) | IC50 [nM]
CNC(=O)c1c(-c2ccc(F)cc2)oc2cc(N(CCO)S(C)(=O)=O)c(C3CC3)cc12 [NESBUVIR] | 40
CNC(=O)c1c(-c2ccc(F)cc2)oc2cc(N(Cc3ccc4c(c3)B(O)OC4)S(C)(=O)=O)c(C3CC3)cc12 | 32
CNC(=O)c1c(-c2ccc(F)cc2)oc2cc(N(Cc3cccc4c3COB4O)S(C)(=O)=O)c(C3CC3)cc12 | 32
CNC(=O)c1c(-c2ccc(F)cc2)oc2cc(N(Cc3ccc4c(c3)CCOB4O)S(C)(=O)=O)c(C3CC3)cc12 | 40
CNC(=O)c1c(-c2ccc(F)cc2)oc2cc(N(Cc3ccc(B(O)O)c(C)c3)S(C)(=O)=O)c(C3CC3)cc12 | 80
CNC(=O)c1c(-c2ccc(F)cc2)oc2cc(N(CC3=CB(O)OC3)S(C)(=O)=O)c(C3CC3)cc12 | 50
CNC(=O)c1c(-c2ccc(F)cc2)oc2cc(N(Cc3ccc(B(O)O)c(OC)c3)S(C)(=O)=O)c(C3CC3)cc12 | 100

biological target: RNA-directed RNA polymerase (Hepacivirus hominis, UniProt O39930, C316N); assay: Inhibition of Hepatitis C virus genotype 1b NS5B Cdelta21 RNA dependent RNA polymerase 316N mutant using biotinylated polyC:oligoG/[alpha-P33]-GTP as template/substrate preincubated for 15 mins followed by template/substrate addition by scintillation proximity assay; parameters: species or system Hepatitis C virus subtype 1b; settings: not given
Sequence (O39930 entry or part of it C316N): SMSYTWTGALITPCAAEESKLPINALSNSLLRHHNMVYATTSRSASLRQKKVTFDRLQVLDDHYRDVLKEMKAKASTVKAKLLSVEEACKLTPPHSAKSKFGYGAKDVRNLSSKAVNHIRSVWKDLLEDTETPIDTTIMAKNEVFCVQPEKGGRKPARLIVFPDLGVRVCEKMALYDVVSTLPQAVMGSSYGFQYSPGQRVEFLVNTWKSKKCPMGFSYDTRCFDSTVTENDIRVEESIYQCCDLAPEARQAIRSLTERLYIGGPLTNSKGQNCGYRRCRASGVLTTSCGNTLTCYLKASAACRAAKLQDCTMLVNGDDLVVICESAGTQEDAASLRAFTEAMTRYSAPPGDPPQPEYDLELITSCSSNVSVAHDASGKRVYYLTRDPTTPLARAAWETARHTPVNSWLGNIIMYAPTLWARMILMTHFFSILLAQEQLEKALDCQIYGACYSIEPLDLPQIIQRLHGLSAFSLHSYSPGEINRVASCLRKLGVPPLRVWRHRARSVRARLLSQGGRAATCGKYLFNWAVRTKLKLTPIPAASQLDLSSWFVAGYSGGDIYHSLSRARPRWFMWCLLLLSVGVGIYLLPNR
Procedure, shortened: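 Isolated NS5B at 30 nM was preincubated with inhibitor for 15 min before reaction start. The IC50 was determined from the polymerase assay.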

Structure (SMILES) | IC50 [nM]
CNC(=O)c1c(-c2ccc(F)cc2)oc2cc(N(CCO)S(C)(=O)=O)c(C3CC3)cc12 [NESBUVIR] | 160

test system: Hepatitis C virus; assay: Antiviral activity against wild type Hepatitis C virus genotype 1b harboring S365T mutant infected in human HuH7 cells assessed as inhibition of viral replication after 72 hrs by Bright-glo luciferase reporter gene assay; assay type: functional, organism-based, Hepacivirus hominis; settings: Huh-7, 72 h

Structure (SMILES) | EC50 [nM]
CNC(=O)c1c(-c2ccc(F)cc2)oc2cc(N(CCO)S(C)(=O)=O)c(C3CC3)cc12 [NESBUVIR] | 1300

test system: RNA-directed RNA polymerase (Hepacivirus hominis), O39930 [C316N]; assay: Binding affinity to Hepatitis C virus genotype 1b NS5B Cdelta21 RNA dependent RNA polymerase 316N mutant assessed as dissociation half life at 10 uM by LC-MS/MS analysis; settings: Hepatitis C virus subtype 1b
Sequence (O39930 entry or part of it C316N): as above
Procedure, shortened: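 NS5B∆21 GT1b 316N (10 uM) saturated with 12uM inhibitor to pre-form the complex, then diluted 20-fold into 10 uM of the competing Palm II inhibitor to block rebinding. Bound compound was separated from free by rapid size-exclusion filtration over time, and both inhibitors were quantified by LC-MS. Off-rates were fitted to a single or two-phase exponential to give t1/2.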

Structure (SMILES) | T1/2 [h]
CNC(=O)c1c(-c2ccc(F)cc2)oc2cc(N(CCO)S(C)(=O)=O)c(C3CC3)cc12 [NESBUVIR] | 1.7

test system: Hepatitis C virus; assay: Antiviral activity against wild type Hepatitis C virus genotype 1a infected in human HuH7 cells assessed as inhibition of viral replication after 48 hrs by luciferase reporter gene assay; assay type: functional, organism-based, Hepacivirus hominis; settings: subtype 1a, Huh-7, 48 h
Procedure, shortened: (§1)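 Replicon-based readout (stable and transient replicon formats) in place of virus infection, with compound present for 2 days before EC50 determination.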

Structure (SMILES) | EC50 [nM]
CNC(=O)c1c(-c2ccc(F)cc2)oc2cc(N(CCO)S(C)(=O)=O)c(C3CC3)cc12 [NESBUVIR] | 27
CNC(=O)c1c(-c2ccc(F)cc2)oc2cc(N(Cc3ccc4c(c3)B(O)OC4)S(C)(=O)=O)c(C3CC3)cc12 | 7.4
CNC(=O)c1c(-c2ccc(F)cc2)oc2cc(N(Cc3cccc4c3COB4O)S(C)(=O)=O)c(C3CC3)cc12 | 17
CNC(=O)c1c(-c2ccc(F)cc2)oc2cc(N(Cc3ccc4c(c3)CCOB4O)S(C)(=O)=O)c(C3CC3)cc12 | 7
CNC(=O)c1c(-c2ccc(F)cc2)oc2cc(N(Cc3ccc(B(O)O)c(C)c3)S(C)(=O)=O)c(C3CC3)cc12 | 4.8
CNC(=O)c1c(-c2ccc(F)cc2)oc2cc(N(CC3=CB(O)OC3)S(C)(=O)=O)c(C3CC3)cc12 | 9.6
CNC(=O)c1c(-c2ccc(F)cc2)oc2cc(N(Cc3ccc(B(O)O)c(OC)c3)S(C)(=O)=O)c(C3CC3)cc12 | 12

test system: Huh-7; assay: Cytotoxicity in human HuH7 cells assessed as cell viability after 72 hrs by CellTitre-glo luminescence assay; assay type: cell-based; settings: huh-7, 72 h

Structure (SMILES) | Activity
CNC(=O)c1c(-c2ccc(F)cc2)oc2cc(N(CC3=CB(O)OC3)S(C)(=O)=O)c(C3CC3)cc12 | Non-toxic

test system: Hepatitis C virus; assay: Antiviral activity against wild type Hepatitis C virus genotype 1b harboring C316N mutant infected in human HuH7 cells assessed as inhibition of viral replication after 48 hrs by luciferase reporter gene assay; assay type: functional, organism-based, Hepacivirus hominis; settings: Huh-7, 48 h

Structure (SMILES) | EC50 [nM]
CNC(=O)c1c(-c2ccc(F)cc2)oc2cc(N(CCO)S(C)(=O)=O)c(C3CC3)cc12 [NESBUVIR] | 100
CNC(=O)c1c(-c2ccc(F)cc2)oc2cc(N(Cc3ccc4c(c3)B(O)OC4)S(C)(=O)=O)c(C3CC3)cc12 | 64
CNC(=O)c1c(-c2ccc(F)cc2)oc2cc(N(Cc3cccc4c3COB4O)S(C)(=O)=O)c(C3CC3)cc12 | 110
CNC(=O)c1c(-c2ccc(F)cc2)oc2cc(N(Cc3ccc4c(c3)CCOB4O)S(C)(=O)=O)c(C3CC3)cc12 | 9
CNC(=O)c1c(-c2ccc(F)cc2)oc2cc(N(Cc3ccc(B(O)O)c(C)c3)S(C)(=O)=O)c(C3CC3)cc12 | 5.4
CNC(=O)c1c(-c2ccc(F)cc2)oc2cc(N(CC3=CB(O)OC3)S(C)(=O)=O)c(C3CC3)cc12 | 13
CNC(=O)c1c(-c2ccc(F)cc2)oc2cc(N(Cc3ccc(B(O)O)c(OC)c3)S(C)(=O)=O)c(C3CC3)cc12 | 50

test system: not listed separately; assay: Stability of the compound; assay type: physicochemical; settings: not given

Structure (SMILES) | Stability
CNC(=O)c1c(-c2ccc(F)cc2)oc2cc(N(CC3=CB(O)OC3)S(C)(=O)=O)c(C3CC3)cc12 | Stable

test system: Hepatitis C virus; assay: Antiviral activity against wild type Hepatitis C virus genotype 1b harboring C316Y mutant infected in human HuH7 cells assessed as inhibition of viral replication after 72 hrs by Bright-glo luciferase reporter gene assay; assay type: functional, organism-based, Hepacivirus hominis; settings: Huh-7, 72 h

Structure (SMILES) | EC50 [nM]
CNC(=O)c1c(-c2ccc(F)cc2)oc2cc(N(CCO)S(C)(=O)=O)c(C3CC3)cc12 [NESBUVIR] | 420

test system: Hepatitis C virus; assay: Antiviral activity against wild type Hepatitis C virus genotype 1a harboring C316Y mutant infected in human HuH7 cells assessed as inhibition of viral replication after 48 hrs by luciferase reporter gene assay; assay type: functional, organism-based, Hepacivirus hominis; settings: subtype 1a, Huh-7, 48 h

Structure (SMILES) | EC50 [nM]
CNC(=O)c1c(-c2ccc(F)cc2)oc2cc(N(CCO)S(C)(=O)=O)c(C3CC3)cc12 [NESBUVIR] | 1900
CNC(=O)c1c(-c2ccc(F)cc2)oc2cc(N(Cc3ccc4c(c3)CCOB4O)S(C)(=O)=O)c(C3CC3)cc12 | 350

test system: Hepatitis C virus; assay: Antiviral activity against wild type Hepatitis C virus genotype 1b harboring C316F mutant infected in human HuH7 cells assessed as inhibition of viral replication after 72 hrs by Bright-glo luciferase reporter gene assay; assay type: functional, organism-based, Hepacivirus hominis; settings: Huh-7, 72 h

Structure (SMILES) | EC50 [nM]
CNC(=O)c1c(-c2ccc(F)cc2)oc2cc(N(CCO)S(C)(=O)=O)c(C3CC3)cc12 [NESBUVIR] | 2500

test system: Hepatitis C virus; assay: Antiviral activity against wild type Hepatitis C virus genotype 1b infected in human HuH7 cells assessed as inhibition of viral replication after 48 hrs by luciferase reporter gene assay; assay type: functional, organism-based, Hepacivirus hominis; settings: Huh-7, 48 h; procedure, shortened: as §1

Structure (SMILES) | EC50 [nM]
CNC(=O)c1c(-c2ccc(F)cc2)oc2cc(N(CCO)S(C)(=O)=O)c(C3CC3)cc12 [NESBUVIR] | 18
CNC(=O)c1c(-c2ccc(F)cc2)oc2cc(N(Cc3ccc4c(c3)B(O)OC4)S(C)(=O)=O)c(C3CC3)cc12 | 4.9
CNC(=O)c1c(-c2ccc(F)cc2)oc2cc(N(Cc3cccc4c3COB4O)S(C)(=O)=O)c(C3CC3)cc12 | 4.9
CNC(=O)c1c(-c2ccc(F)cc2)oc2cc(N(Cc3ccc4c(c3)CCOB4O)S(C)(=O)=O)c(C3CC3)cc12 | 4.2
CNC(=O)c1c(-c2ccc(F)cc2)oc2cc(N(Cc3ccc(B(O)O)c(C)c3)S(C)(=O)=O)c(C3CC3)cc12 | 2.2
CNC(=O)c1c(-c2ccc(F)cc2)oc2cc(N(CC3=CB(O)OC3)S(C)(=O)=O)c(C3CC3)cc12 | 1.9
CNC(=O)c1c(-c2ccc(F)cc2)oc2cc(N(Cc3ccc(B(O)O)c(OC)c3)S(C)(=O)=O)c(C3CC3)cc12 | 3.6
